Source: PubChem BioAssay
An excerpt weighted towards active compounds, which were near 2% of everything screened.
PPC-1+TRAIL kill: kills PPC-1 cancer cells in the presence of TRAIL. AID 1443. hit rate 0.41% among 220,000. cell killing (% activity), % at 4 µM or 5 µM. PPC-1 cells + TRAIL, ATPLite viability luminescence;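 active = cell killing above 50% in the first pass at 4 µM, then a duplicate retest at 5 µM averaging 50% or more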;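 also: plate controls were cells with TRAIL plus DMSO for no effect and medium-only wells lacking cells for full effect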
FLuc stim CS: firefly luciferase counter-screen for stimulation assays. P08659. ATPlite luciferase biochemical, luminescence, 10 min; 0 = ATP-free wells, 1 = DMSO control. activation factor at 10 µM. 200,000 tested, under 10 active;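 active = luciferase activation factor, scaled between plate controls, of at least 2 with compound at 10 µM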
Target sequence (P08659 whole entry, looked up): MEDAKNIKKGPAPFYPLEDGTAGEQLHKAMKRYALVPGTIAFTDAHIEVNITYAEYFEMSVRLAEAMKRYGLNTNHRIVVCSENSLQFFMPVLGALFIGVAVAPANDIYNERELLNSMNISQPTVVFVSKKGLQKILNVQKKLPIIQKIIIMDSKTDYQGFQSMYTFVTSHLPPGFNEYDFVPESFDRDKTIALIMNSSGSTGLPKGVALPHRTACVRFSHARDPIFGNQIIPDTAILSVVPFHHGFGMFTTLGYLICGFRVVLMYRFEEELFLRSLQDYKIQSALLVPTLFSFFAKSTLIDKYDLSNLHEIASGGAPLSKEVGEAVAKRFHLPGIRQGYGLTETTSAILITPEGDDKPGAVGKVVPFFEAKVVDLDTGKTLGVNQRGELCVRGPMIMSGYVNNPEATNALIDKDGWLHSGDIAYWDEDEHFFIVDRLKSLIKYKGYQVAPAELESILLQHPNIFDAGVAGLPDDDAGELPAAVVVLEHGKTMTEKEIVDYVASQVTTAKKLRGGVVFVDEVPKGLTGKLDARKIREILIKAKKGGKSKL
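Assay system: Luciferase/luciferin detection reagent, cell-free biochemical luciferase assay / Read-out: luciferase activation / Benchmarks: No-ATP low control, compound-free enzyme-plus-ATP high control / Medium: PBS buffer for ATP / Detection: luminescence measurement of luciferase light output / Schedule: 10 min at ambient temperature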
FLuc inhib CS: counter-screen for luciferase assay inhibitors: firefly luciferase inhibition | inhibition, % at 10 µM | ATPLite firefly luciferase biochemical luminescence, 10 min | hit rate 1.5% among 200,000;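 active = inhibition above about 50% when tested at 10 µM, limit read from the data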
TRAIL sens C8: caspase-8 TRAIL sensitization; NB7+C8 cells + TRAIL, ATPlite viability luminescence; inhibition (viability loss, TRAIL sensitization), % at 10 µM; hit rate 1% among 360,000; AID 624354;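 active = compounds causing at least 50% loss of cell viability in the single-dose screen, relative to plate controls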
HSP90 inh: inhibitors of HSP90 luciferase refolding in rabbit reticulocyte lysate; luciferase refolding luminescence, 3 h; inhibition, % at 5.6 µM; hit rate 0.91% among 290,000;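 active = inhibition above the screen-wide mean plus 3 SD, computed separately per campaign, cut at about 16% in these data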;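 also: 0% = DMSO wells and 100% = 60 µM geldanamycin wells; inhibitors lower the luminescence because luciferase stays unfolded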
HSP90 confirm: HSP90 inhibition, confirmation assay; shares compounds with HSP90 inh; rabbit reticulocyte lysate, luciferase refolding luminescence, 3 h; inhibition, % at 5.9 µM; hit rate 64% among 2,300; in the data active = inhibition above about 18%;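 also: 0% = vehicle wells and 100% = reference inhibitor wells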
FLuc counter: counter-screen for HSP90 inhibitors: inhibitors of firefly luciferase. shares compounds with HSP90 inh. purified native firefly luciferase, luminescence. inhibition, % at 5.9 µM. hit rate 48% among 2,300;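 active = inhibition above the mean inhibition of all tested sample wells plus 3 SD, cut at about 10% in these data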;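 also: 0% = DMSO with luciferase and 100% = wells lacking luciferase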
Active calls of the source: *.

How did CN(C)c1ccc(N=Nc2ccc(C(=O)O)cc2)cc1 do in these assays?
TRAIL sens C8: 51*; HSP90 inh: 31*; HSP90 confirm: 53*; FLuc counter: 84*

What do the screens show for `C/C=C/c1ccccc1OCc1ccc(C(=O)O)o1`?
PPC-1+TRAIL kill: 5; FLuc stim CS: 1.1; FLuc inhib CS: -7; TRAIL sens C8: -4; HSP90 inh: 6

Results for O=C(Nc1ccc2c(c1)OCO2)c1ccc(Cl)cc1Cl ?
TRAIL sens C8: 71*; HSP90 inh: 24*; HSP90 confirm: 37*; FLuc counter: 22*

What do the screens show for `O=C(Nc1ccccc1O)/C(=C\c1ccccc1)NC(=O)c1ccccc1`?
PPC-1+TRAIL kill: 12; FLuc stim CS: 1.1; FLuc inhib CS: -8; TRAIL sens C8: -5; HSP90 inh: -3

Results for O=C(O)CNC(=O)c1ccc(NC(=O)/C(=C/c2ccccc2)NC(=O)c2ccccc2)cc1 ?
TRAIL sens C8: -18; HSP90 inh: 1

Results for CC(=N\Nc1ccccc1)/C(=N/O)C(=O)Nc1ccccc1 ?
PPC-1+TRAIL kill: 3; FLuc stim CS: 1.1; FLuc inhib CS: -7; TRAIL sens C8: -11; HSP90 inh: -3

How did COc1ccc(C(=O)Nn2c(SCc3cccc([N+](=O)[O-])c3)nc3ccccc3c2=O)cc1 do in these assays?
PPC-1+TRAIL kill: 34; FLuc stim CS: 0.9; FLuc inhib CS: 14; TRAIL sens C8: 29; HSP90 inh: 44*; HSP90 confirm: 50*; FLuc counter: 42*

What do the screens show for `CCC(=O)Nc1ccc2nc(C3CC3)n(Cc3ccc(C(C)(C)C)cc3)c(=O)c2c1`?
PPC-1+TRAIL kill: 16; TRAIL sens C8: 20; HSP90 inh: 22*; HSP90 confirm: 21*; FLuc counter: 17*

What do the screens show for `CSCCC(NS(=O)(=O)c1ccccc1F)C(=O)OCc1ccccc1Cl` (stereo unspecified)?
PPC-1+TRAIL kill: 29; FLuc stim CS: 1.1; FLuc inhib CS: -5; TRAIL sens C8: -7; HSP90 inh: 2

Results for Cc1onc(-c2ccccc2Cl)c1NC(=O)NCc1cccs1 ?
PPC-1+TRAIL kill: 13; TRAIL sens C8: 21; HSP90 inh: 0

Results for CCCSc1ccc2nc(-c3ccccc3)cn2c1 ?
PPC-1+TRAIL kill: 85*; FLuc stim CS: 0; FLuc inhib CS: 95*; TRAIL sens C8: 92*; HSP90 inh: 46*; HSP90 confirm: 90*; FLuc counter: 83*

Results for CCOc1ccc(C(=O)NCC(=O)NNC(=O)CN(C)S(=O)(=O)c2ccc(Cl)cc2)cc1OCC ?
TRAIL sens C8: -1

How did COc1ccc2cc(C(=O)N3CCc4ccccc43)[nH]c2c1 do in these assays?
TRAIL sens C8: 46; HSP90 inh: 22*; HSP90 confirm: 14; FLuc counter: -2

Results for Cc1ccc(C(=O)NCCn2cc(SCC(=O)Nc3cc(C)on3)c3ccccc32)cc1 ?
PPC-1+TRAIL kill: 4; FLuc stim CS: 0.8; FLuc inhib CS: 15; TRAIL sens C8: 5; HSP90 inh: 29*; HSP90 confirm: 31*; FLuc counter: 7

How did O=S(=O)(c1ccc(-c2cn3ccccc3n2)cc1)N1CCOCC1 do in these assays?
PPC-1+TRAIL kill: -16; FLuc stim CS: 0.9; FLuc inhib CS: 13; TRAIL sens C8: 20; HSP90 inh: 5

How did OC[C@@H]1CN(CCN2CCOCC2)C[C@H](n2cnc3c(NC4CCCC4)ncnc32)O1 do in these assays?
TRAIL sens C8: -1

What do the screens show for `Cc1ccc(C(=O)O/N=C(\N)Cc2cccs2)cc1[N+](=O)[O-]`?
TRAIL sens C8: 10; HSP90 inh: -3

Results for Cc1c(C(=O)Nc2ccccc2)cn2c(nc3ccccc32)c1C#N ?
PPC-1+TRAIL kill: 16; FLuc stim CS: 1; FLuc inhib CS: -5; TRAIL sens C8: -13; HSP90 inh: 35*; HSP90 confirm: 2; FLuc counter: -2

What do the screens show for `O=C(CSC(=S)N1CCCC1)c1ccccc1`?
TRAIL sens C8: 16; HSP90 inh: 19*; HSP90 confirm: 43*; FLuc counter: 44*

How did COc1ccc2cc3cc(C(=O)N4CCCCCC4)oc3nc2c1 do in these assays?
TRAIL sens C8: 50*; HSP90 inh: 17*; HSP90 confirm: 40*; FLuc counter: 22*

Results for Cc1cc(C)n(CCCNC(=O)c2ccco2)n1 ?
TRAIL sens C8: -12
